Data published in ChEMBL document CHEMBL5136960, “Discovery of sustainable drugs for Alzheimer's disease: cardanol-derived cholinesterase inhibitors with antioxidant and anti-amyloid properties” (RSC Med Chem, 2021).
Active and inactive are the calls of the source. No cut-off for these calls is given here.

Tests used:
HepG2 = experiment: Cytotoxicity against human HepG2 cells assessed as cell viability upto 10 uM for 24 hrs by MTT assay; assay type: toxicity, cell-based; settings: hepg2, 24 h
In short: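 HepG2 cells grown in DMEM with 10% FBS and penicillin/streptomycin at 37 °C, 5% CO2. Seeded at 5×10^3 cells/well and left to adhere overnight. Exposed 24 h to 1.25-10 µM, with DMSO vehicle as control. Then 300 µM MTT in DMEM for 2 h at 37 °C. Formazan dissolved in DMSO and read at 570 nm.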

Acetylcholinesterase [1] = target: T1, Acetylcholinesterase (Homo sapiens, UniProt P22303); experiment: Inhibition of AChE in human serum at 20 uM by Ellman's method; assay type: cell-free
[2] = Stability in plasma (unknown orgin) measured upto 60 mins; assay type: ADME, cell-free; settings: 1 h
In short: (§1)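 Pooled human plasma. Compound added from a 1 µM DMSO solution and incubated at 37 °C for 0, 15, 30, 60 or 120 min. Reaction stopped with cold acetonitrile containing internal standard, then centrifuged. Supernatant analysed by reverse-phase C18 HPLC-MS in positive mode. Compound/IS peak-area ratio at each time, relative to 0 min, gives percent remaining. Phosphate buffer pH 7.4 used as control matrix, rivastigmine as positive control.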

[3] = Antioxidant activity assessed as gallic acid equivalents by HORAC assay; assay type: functional
In short: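 Hydroxyl radical scavenging (HORAC kit). Methanol stocks (2-4 mM) diluted to 50 µM in assay buffer. Sample and fluorescein incubated 30 min at room temperature, then hydroxyl radical initiator and Fenton reagent added. Fluorescence decay read at ex 480/em 530 nm. AUC minus blank, divided by AUC of 50 µM gallic acid minus blank, gives gallic acid equivalents.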

SH-SY5Y = experiment: Inhibition of TBH-induced reactive oxygen species production in human SHSY-5Y cells at 10 uM preincubated for 24 hrs followed by TBH addition by DCFH-DA staining based flow cytometry; assay type: functional, cell-based
[4] = Solubility of compound in 5% DMSO/PBS solution; assay type: physicochemical
[5] = Stability in plasma (unknown orgin) measured after 120 mins; assay type: ADME, cell-free; settings: read-out: Stability; in short: as §1
Cholinesterase [6] = target: T2, Cholinesterase (Homo sapiens, UniProt P06276); experiment: Inhibition of BChE in human serum at 20 uM by Ellman's method; assay type: cell-free
In short: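 Human serum BChE, 0.02 U, in 0.1 M phosphate pH 8.0 with 340 μM DTNB and 5% methanol final. Compound preincubated with enzyme 20 min at 37 °C, then 550 μM butyrylthiocholine iodide added. Initial rate read as A412 over 240 s, with an enzyme-free blank. Percent inhibition at a single 20 μM. Mean of ≥2 independent experiments, each in triplicate.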

[7] = target: Amyloid-beta precursor protein (Homo sapiens) (UniProt P05067); experiment: Inhibition of amyloid beta42 (unknown origin) aggregation assessed as non toxic aggregrates formation measured after 48 hrs TEM imaging analysis
In short: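 Synthetic Aβ42, freeze-dried, redissolved in PBS pH 7.4 to 60 µM and vortexed about 5 min. Compound added at 1:5 Aβ42:compound. A 20 µL aliquot applied to the grid for 2 min, negatively stained with 1% uranyl acetate for 2 min, dried and imaged by TEM at 120 kV.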

Cholinesterase [8] = target: T2, Cholinesterase; experiment: Inhibition of BChE in human serum by Ellman's method; assay type: cell-free
In short: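 Human serum BChE, 0.02 U, in 0.1 M phosphate pH 8.0 with 340 μM DTNB and 5% methanol final. 20 min enzyme–compound preincubation at 37 °C, then 550 μM butyrylthiocholine iodide added. Rate from A412 slope over 240 s, blank-corrected. Five concentrations chosen to give 20–80% inhibition. IC50 taken from log concentration–inhibition curves. Mean of ≥2 independent triplicate experiments.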

Acetylcholinesterase [9] = target: T1, Acetylcholinesterase; experiment: Inhibition of AChE in human serum by Ellman's method; assay type: cell-free

T1 sequence (P22303 whole entry): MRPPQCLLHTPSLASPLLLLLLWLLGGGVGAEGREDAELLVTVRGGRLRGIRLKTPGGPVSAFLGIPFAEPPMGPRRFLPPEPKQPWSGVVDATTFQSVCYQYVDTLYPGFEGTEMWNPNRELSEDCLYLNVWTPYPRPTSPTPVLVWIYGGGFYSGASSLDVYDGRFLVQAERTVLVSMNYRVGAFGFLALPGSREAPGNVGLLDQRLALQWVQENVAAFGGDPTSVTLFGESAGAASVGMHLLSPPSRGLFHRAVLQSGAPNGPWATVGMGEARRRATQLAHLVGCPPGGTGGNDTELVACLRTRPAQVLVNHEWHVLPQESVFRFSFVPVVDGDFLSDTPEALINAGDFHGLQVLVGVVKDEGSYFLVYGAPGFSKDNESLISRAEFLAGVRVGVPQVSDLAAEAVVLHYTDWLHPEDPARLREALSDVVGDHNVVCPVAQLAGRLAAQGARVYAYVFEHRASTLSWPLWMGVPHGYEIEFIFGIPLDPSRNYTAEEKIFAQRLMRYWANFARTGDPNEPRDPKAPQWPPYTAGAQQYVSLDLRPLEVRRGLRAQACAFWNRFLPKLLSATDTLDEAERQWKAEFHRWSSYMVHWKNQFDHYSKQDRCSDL
Chain of Amyloid-beta precursor protein (Homo sapiens) (P05067 whole entry): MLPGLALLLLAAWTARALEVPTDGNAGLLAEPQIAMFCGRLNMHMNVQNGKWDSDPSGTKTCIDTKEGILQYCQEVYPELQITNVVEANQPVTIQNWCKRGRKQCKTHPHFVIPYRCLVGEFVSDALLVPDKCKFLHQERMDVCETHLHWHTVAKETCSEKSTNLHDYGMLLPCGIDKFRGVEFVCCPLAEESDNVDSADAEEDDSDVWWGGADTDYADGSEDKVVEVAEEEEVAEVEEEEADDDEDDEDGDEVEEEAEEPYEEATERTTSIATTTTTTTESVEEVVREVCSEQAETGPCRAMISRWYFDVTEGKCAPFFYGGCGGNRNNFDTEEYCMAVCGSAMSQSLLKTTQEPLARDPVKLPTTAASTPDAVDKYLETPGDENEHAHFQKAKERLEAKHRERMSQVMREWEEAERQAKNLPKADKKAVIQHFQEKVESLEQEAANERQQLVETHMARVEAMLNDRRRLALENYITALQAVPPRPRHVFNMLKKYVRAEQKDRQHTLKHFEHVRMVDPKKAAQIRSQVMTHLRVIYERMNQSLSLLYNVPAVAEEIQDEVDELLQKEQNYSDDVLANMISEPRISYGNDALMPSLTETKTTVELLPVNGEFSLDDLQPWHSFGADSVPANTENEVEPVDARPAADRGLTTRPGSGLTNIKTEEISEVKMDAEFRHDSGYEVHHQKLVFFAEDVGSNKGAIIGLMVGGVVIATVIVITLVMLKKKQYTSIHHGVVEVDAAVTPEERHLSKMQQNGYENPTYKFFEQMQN
T2 sequence (P06276 whole entry): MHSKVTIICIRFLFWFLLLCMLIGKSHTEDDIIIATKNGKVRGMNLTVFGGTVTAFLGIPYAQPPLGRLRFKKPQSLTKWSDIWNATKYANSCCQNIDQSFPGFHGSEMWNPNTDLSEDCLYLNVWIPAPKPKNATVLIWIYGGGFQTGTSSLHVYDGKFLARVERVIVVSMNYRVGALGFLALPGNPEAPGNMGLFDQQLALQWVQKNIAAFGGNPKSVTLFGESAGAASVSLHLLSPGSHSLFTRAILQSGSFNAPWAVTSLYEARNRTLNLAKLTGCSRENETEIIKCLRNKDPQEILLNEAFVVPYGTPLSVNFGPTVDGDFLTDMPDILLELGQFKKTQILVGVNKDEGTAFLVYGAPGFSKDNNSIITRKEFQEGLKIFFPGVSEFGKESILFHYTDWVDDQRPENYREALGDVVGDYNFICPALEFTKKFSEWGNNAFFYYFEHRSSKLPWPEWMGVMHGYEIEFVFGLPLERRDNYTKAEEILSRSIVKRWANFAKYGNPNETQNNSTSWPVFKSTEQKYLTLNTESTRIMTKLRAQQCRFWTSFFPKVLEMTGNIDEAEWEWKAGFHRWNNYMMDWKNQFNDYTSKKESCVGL

| Structure (SMILES) | Activity (HepG2) | inhibition (Acetylcholinesterase [1]) | Stability [2] | Activity [3] | inhibition (SH-SY5Y) | solubility [4] | remaining at 2 h [5] | inhibition (Cholinesterase [6]) | inhibition [7] | IC50 (Cholinesterase [8]) | IC50 (Acetylcholinesterase [9]) |
| --- | --- | --- | --- | --- | --- | --- | --- | --- | --- | --- | --- |
| OCCCCCCCCc1ccc(CN2CCCCC2)c(O)c1 | Non-Toxic | 40.5% | Stable | 4.37 equiv | Active | < 3.9 mM | 97% | 73.5% | Active | 6.12 µM | 30 µM |
| OCCCCCCCCc1ccc(CN2CCNCC2)c(O)c1 | – | < 10% | – | 1.49 equiv | – | – | – | 17.7% | – | – | – |
| COc1cc(/C=C/C(=O)O)ccc1O | – | – | – | 4.04 equiv | – | – | – | – | – | – | – |
| CCN(CC)Cc1ccc(CCCCCCCCO)cc1O | – | 12.4% | – | 5.49 equiv | – | – | – | 50.5% | Active | 17.5 µM | – |
| OCCCCCCCCc1ccc(CN2CCCC2)c(O)c1 | – | 31.1% | – | 4.88 equiv | – | – | – | 59% | – | 13.3 µM | 47.6 µM |
| CC(=O)N1CCN(Cc2ccc(CCCCCCCCO)cc2O)CC1 | – | < 10% | – | 4.52 equiv | – | – | – | < 5% | – | – | – |
| OCCCCCCCCc1ccc(CN2CCSCC2)c(O)c1 | – | 12.1% | – | 4.38 equiv | – | – | – | 16.6% | – | – | – |
| OCCCCCCCCc1ccc(CN2CCOCC2)c(O)c1 | – | < 5% | – | 9.73 equiv | – | – | – | < 10% | Active | – | – |
| CN1CCN(Cc2ccc(CCCCCCCCO)cc2O)CC1 | – | < 5% | – | 4.8 equiv | – | – | – | 10.6% | – | – | – |
| CN(Cc1ccccc1)Cc1ccc(CCCCCCCCO)cc1O | – | 19.4% | – | 3.7 equiv | – | – | – | 68.3% | Active | 6.74 µM | – |
| OCCCCCCCCc1ccc(CN2CCCCCC2)c(O)c1 | Non-Toxic | < 10% | Stable | 3.5 equiv | Active | < 5 mM | 85% | 77.1% | Active | 4.62 µM | 785 µM |
